Shown are actives, neighbours in structure and some others; about 2.2% of the full set was active somewhere.
E-sel inducer: E-selectin induction on HUVECs; activation, % at 7.58 µM; 260,000 compounds, 0.37% hits; HUVEC E-selectin immunofluorescence imaging; normalized: neutral wells 0, TNF-alpha wells 100; AID 686992;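 active means mean E-selectin-positive cell signal at least 10% of the positive control, reached in at least 60% of replicates, without over 20% cell loss; inconclusive means no rule given, readout overlaps actives, possibly toxicity-flagged; inactive means the rest, including those meeting only one limit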
Target sequence (P16581 whole entry, looked up): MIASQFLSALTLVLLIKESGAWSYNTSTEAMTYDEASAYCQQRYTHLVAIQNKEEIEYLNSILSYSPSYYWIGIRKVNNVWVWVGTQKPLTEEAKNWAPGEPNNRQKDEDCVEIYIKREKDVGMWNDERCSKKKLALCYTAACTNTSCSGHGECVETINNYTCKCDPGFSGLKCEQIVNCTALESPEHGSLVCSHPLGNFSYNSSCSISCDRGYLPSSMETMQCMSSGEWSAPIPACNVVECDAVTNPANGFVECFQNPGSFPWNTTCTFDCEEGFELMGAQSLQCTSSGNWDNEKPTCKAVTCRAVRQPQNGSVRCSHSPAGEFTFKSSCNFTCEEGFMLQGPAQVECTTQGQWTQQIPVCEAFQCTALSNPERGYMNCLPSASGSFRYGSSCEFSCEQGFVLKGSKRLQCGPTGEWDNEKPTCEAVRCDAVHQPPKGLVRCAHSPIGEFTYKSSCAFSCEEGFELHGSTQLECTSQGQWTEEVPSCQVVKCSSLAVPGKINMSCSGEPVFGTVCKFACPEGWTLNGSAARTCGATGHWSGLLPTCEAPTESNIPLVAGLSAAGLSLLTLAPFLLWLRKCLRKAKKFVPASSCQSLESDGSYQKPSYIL
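material = human umbilical vein endothelial cells (HUVEC), E-selectin induction | quantity = 3,000 cells/well | medium = EGM-2 growth medium on 0.1% gelatin-coated wells | technique = immunofluorescence imaging | read-out basis = % PE-positive cells | control set = TNF-alpha positive control, DMSO neutral control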
DENV2 CPE: DENV2-induced cell death inhibition. 350,000 compounds, 1.7% hits. DENV2-infected cells, cytopathic effect rescue, plate reader. CPE inhibition, % at 9.99 µM. AID 651640; in the data active means CPE inhibition above about 20%, passing the limit was not always enough; inconclusive means no clear call, values can overlap the other calls; tested in BHK-21 cells
Statin myotox sup: suppressors of simvastatin-induced myotoxicity in C2C12 myotubes | ATP luminescence, 48 h; scaled: DMSO 0, geranylgeraniol control 100 | rescue of ATP level, % at 7.49 µM | 330,000 compounds, 0.78% hits | AID 602340;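 active means mean ATP rescue above about 67%, or every replicate alone reaching that limit, limit read from the data, passing the limit was not always enough; inconclusive means no clear call, values can overlap the other calls; inactive means mean under the limit and some replicate under it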;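 further: myotubes were challenged with 10 µM simvastatin during compound exposure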
A number is an active result; – = inactive; ? = inconclusive; · = no result given; ! = not confirmed by another sample.

SMILES	E-sel inducer	DENV2 CPE	Statin myotox sup
COc1ccc(-c2cc(N3C(=O)Nc4ccccc4N3O)n[nH]2)cc1	–	·	·
Cc1cccc(OCC(=O)Nc2ccc(N3CCN(C(=O)c4ccccc4)CC3)cc2)c1C	–	43	–
C[C@H](CO)N1C[C@H](C)[C@@H](CN(C)C(=O)c2ccccc2)Oc2ncc(-c3ccc(C#N)cc3)cc2C1=O	–	–	–
COc1ccc([N+](=O)[O-])cc1NC(=O)C(C)OC(=O)C1CC(=O)N(Cc2ccco2)C1 (centres undefined)	–	95	–
O=C(Nc1ccccc1)C1=C[C@@H](c2ccc(C(F)(F)F)cc2)C[C@@H](OCCCCO)O1	–	46!	–
O=C(C1CCOCC1)N1[C@H](CO)[C@@H](c2ccccc2)C12CN(Cc1cccnc1)C2	–	96.9	·
C/C=C/c1ccc([C@@H]2[C@@H](CN(CC)C(=O)CC)N(C(=O)C3CCC3)[C@H]2CO)cc1	–	24.8	–
Cc1ccc(-c2csc(C(C)(O)c3ccc(F)c(F)c3)n2)cc1C (centres undefined)	–	–	–
CO[C@@H]1CN(C)C(=O)c2cc(NC(C)=O)ccc2OC[C@H](C)N(Cc2cccnc2)C[C@H]1C	–	·	–
O=C(C[C@H]1CC[C@@H]2[C@H](COC[C@@H](O)CN2Cc2ccncc2)O1)NCc1ccccc1Cl	–	–	–
COc1ccc(S(=O)(=O)N(C)C[C@@H]2Oc3ccc(NS(=O)(=O)c4ccccc4)cc3C(=O)N([C@@H](C)CO)C[C@@H]2C)cc1	–	·	–
COc1ccccc1S(=O)(=O)N[C@@H]1C=C[C@@H](CC(=O)N2CCCCC2)O[C@@H]1CO	–	–	–
CC(=O)NC[C@H]1[C@@H](c2ccc(-c3ccccc3F)cc2)[C@@H](CO)N1C(C)=O	–	41.4	–
C[C@H]1CN([C@@H](C)CO)C(=O)c2cc(NC(=O)Nc3ccccc3)ccc2O[C@H]1CN(C)CC1CCCCC1	–	–	–
C[C@H](CO)N1C[C@H](C)[C@H](CN(C)S(=O)(=O)c2cccs2)Oc2ccc(NC(=O)C3CC3)cc2CC1=O	–	–	–
COc1ccc(S(=O)(=O)Nc2ccc3c(c2)C(=O)N([C@@H](C)CO)C[C@@H](C)[C@H](CN(C)C(=O)Nc2c(C)noc2C)OCCCC[C@@H](C)O3)cc1	–	–	–
O=C(C[C@H]1CC[C@@H]2[C@H](COC[C@H](O)CN2C(=O)c2ccccc2)O1)N1CCc2ccccc2C1	–	28.2	–
C[C@H](CO)N1C[C@H](C)[C@@H](CN(C)C(=O)NC2CCCCC2)Oc2ccc(NC(=O)Nc3ccc(F)cc3)cc2CC1=O	–	–	–
C[C@@H]1CN([C@H](C)CO)C(=O)Cc2cc(NC(=O)CCN3CCOCC3)ccc2O[C@@H]1CN(C)S(=O)(=O)c1cccs1	–	?	–
O=C(C[C@@H]1C=C[C@H](NS(=O)(=O)c2ccc(F)cc2)[C@@H](CO)O1)N1CCC(Cc2ccccc2)CC1	–	–	–
COc1cccc(C(=O)Nc2ccc3nc4n(c(=O)c3c2)CCCC4)c1	–	–	–
COc1cccc(-c2cn(CC[C@H]3CC[C@@H](NC(C)=O)[C@H](CO)O3)nn2)c1	–	–	–
C[C@@H]1CN([C@@H](C)CO)C(=O)c2cc(NC(=O)CCC(F)(F)F)ccc2O[C@@H](C)CCCCO[C@H]1CN(C)C(=O)CCCN(C)C	–	–	–
CC1(C)c2[nH]c3ccccc3c2C[C@@H]2C(=O)N(Cc3ccc(F)cc3)C(=O)N21	–	–	·
C[C@@H]1CN([C@@H](C)CO)C(=O)c2cc(C#Cc3cccc(F)c3)cnc2O[C@@H]1CN(C)C(=O)C1CCC1	–	86.9	–
SMILES	E-sel inducer	DENV2 CPE	Statin myotox sup
CNC[C@@H]1OCCCC[C@H](C)Oc2ccc(NS(=O)(=O)c3c(C)noc3C)cc2C(=O)N([C@H](C)CO)C[C@@H]1C	–	–	·
COc1ccccc1-n1c(SCC(=O)O)nc2c(sc(=S)n2-c2ccccc2C)c1=O	43	–	–
CN(C)CCCNC(=O)C[C@H]1CC[C@H](NC(=O)c2ccccc2F)[C@H](CO)O1	–	–	–
C[C@@H]1CN([C@H](C)CO)S(=O)(=O)c2ccc(-c3cccnc3)cc2O[C@H]1CN(C)Cc1cccnc1	–	·	–
COC(=O)C1=C(C)N(Cc2ccccc2C(F)(F)F)C(=NCc2ccc(OC)cc2)NC1c1ccccc1 (centres undefined)	–	41.8	·
CO[C@H]1CN(C)C(=O)c2ccc(NC(=O)C3CC3)cc2OC[C@@H](C)N(Cc2cccnc2)C[C@H]1C	–	–	–
CS(=O)(=O)N1[C@@H](C#N)[C@@H](c2ccccc2-c2ccccc2)[C@@H]1CO	–	–	·
CCCN(C)C[C@H]1OCCCC[C@@H](C)Oc2ccc(NC(=O)c3ccccc3)cc2C(=O)N([C@@H](C)CO)C[C@H]1C	–	·	–
CO[C@@H]1CN(C)C(=O)c2ccc(NS(=O)(=O)c3ccccc3)cc2OC[C@H](C)N(C)C[C@H]1C	–	25	–
O=C(C[C@@H]1CC[C@@H](NC(=O)CC2CC2)[C@@H](CO)O1)NCc1ccccc1	–	–	·
